Results reported in ChEMBL document CHEMBL1127677, “The novel Ins(1,4,5)P3 analogue 3-amino-3-deoxy-Ins(1,4,5)P3: a pH-dependent Ins(1,4,5)P3 receptor partial agonist in SH-SY5Y neuroblastoma cells” (J Med Chem, 1994).

What was measured:
[1] = Calcium mobilization in saponin permeabilised SH-SY5Y neuroblastoma cells at a pH of 6.8; format: functional, cell-based; details: Homo sapiens
In short: (§1)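 SH-SY5Y cells were preloaded with 45Ca2+ and permeabilized with saponin. Release from Ins(1,4,5)P3-sensitive stores was measured in cytosolic-like buffer at pH 6.8, 7.2 or 7.6, at 20–22 °C. Release was normalized to 100% using 30 μM Ins(1,4,5)P3 as an internal standard in each experiment. EC50 from curve fitting, mean ± sem, n = 4.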

[2] = Calcium mobilization in saponin permeabilised SH-SY5Y neuroblastoma cells at a pH of 7.6; format: functional, cell-based; details: Homo sapiens; in short: as §1
[3] = target: T1, Type 1 InsP3 receptor isoform S2 (Sus scrofa, UniProt P79248); assay: Binding affinity against IP3 receptor in pig cerebellar membranes at a pH of 6.8 using [3H]Ins(1,4,5)P3 as the radioligand.; format: cell membranes, Cerebellum, Membrane
T1 sequence (P79248 whole entry, canonical isoform): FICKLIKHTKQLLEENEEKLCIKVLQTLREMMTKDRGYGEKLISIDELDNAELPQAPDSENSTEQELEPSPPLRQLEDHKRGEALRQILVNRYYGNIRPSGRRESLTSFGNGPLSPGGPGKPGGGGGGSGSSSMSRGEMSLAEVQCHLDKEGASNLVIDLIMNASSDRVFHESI
In short: (§2)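 [3H]Ins(1,4,5)P3 displacement using pig cerebellar P2 membranes, assayed at pH 6.8. Buffer: 25 mM Tris/maleate, 5 mM NaHCO3, 1 mM EDTA, 0.25 mM DTT. Increasing ligand concentrations were incubated with 1.5 nM radioligand and about 70 μg membrane protein for 30 min at 4 °C. Bound ligand was separated by centrifugation. Nonspecific binding was taken with 10 μM Ins(1,4,5)P3. IC50 from curve fitting, mean ± sem, n = 3.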

[4] = target: T1, Type 1 InsP3 receptor isoform S2; assay: Binding affinity against IP3 receptor in pig cerebellar membranes at a pH of 7.6 using [3H]Ins(1,4,5)P3 as the radioligand.; format: cell membranes, Cerebellum, Membrane
In short: as §2, with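 “7.6.” for “6.8.”, “50” for “70”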

[5] = Calcium mobilization in saponin permeabilised SH-SY5Y neuroblastoma cells at a pH of 7.2; format: functional, cell-based; details: Homo sapiens; in short: as §1

Row | SMILES | EC50 [1] [nM] | EC50 [2] [nM] | IC50 [3] [nM] | IC50 [4] [nM] | EC50 [5] [nM]
1 | OC1C(OP(O)(O)=S)C(O)C(OP(O)(O)=S)C(OP(O)(O)=S)C1OP(O)(O)=S (stereo unspecified) | 5320 |  |  |  | 
2 | NC1C(O)C(OP(=O)(O)O)C(O)C(OP(=O)(O)O)C1OP(=O)(O)O (stereo unspecified) | 3680 | 1490 | 9110 | 5650 | 1070
3 | OC1C(O)C(OP(O)(O)=S)C(OP(O)(O)=S)C(O)C1OP(O)(O)=S (stereo unspecified) | 255 | 107 | 78 | 61 | 52
